Test [1] has as its system Rattus norvegicus. The test is described as follows: Compound was tested for its effect on animals. Value reported as number of rats disrupted in trained rats at a dose of 290 (nmol/kg). The test is classed as functional. Summed up:
(§1)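 Two-lever drug discrimination in food-restricted rats (~80% free-feeding weight) trained on FR 50 to tell saline from LSD tartrate (186 nmol/kg, 0.08 mg/kg ip, 30 min pre-session). Test drugs were given ip in saline, 1 mL/kg. Test sessions ran under extinction, ending at 50 presses on either lever. Testing required 85% training accuracy. Counts of rats tested and disrupted were recorded, plus the percentage selecting the drug lever.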

Test [2] deals with Rattus norvegicus. The test is described as follows: Compound was tested for its effect on animals. Value reported as number of rats disrupted in trained rats at a dose of 93 (nmol/kg). The test is classed as functional. Summed up:
as §1

Test [3] relates to Rattus norvegicus. The test is described as follows: Percentage of animals selecting drug lever in trained rats at a dose 93 (nmol/kg). The format is functional. Summed up: (§2)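 Drug-naive rats held at about 80% of free-feeding weight were trained on a two-lever FR50 food schedule to tell ip LSD tartrate (186 nmol/kg, 0.08 mg/kg) from saline, given 30 min before sessions. Test drugs were given ip in saline (1 mL/kg). Tests ran under extinction and ended at 50 presses on either lever. Rats had to hold 85% correct on training days. Read-out was % selecting the drug lever per dose.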

Test [4] has as its system Rattus norvegicus. The test is described as follows: Percentage of animals selecting drug lever in trained rats at a dose 290 (nmol/kg). The format is functional. In short, it runs like this:
as §1

Test [5] deals with Rattus norvegicus. The test is described as follows: Compound was tested for its effect on animals. Value reported as number of rats disrupted in trained rats at a dose of 465 (nmol/kg). The format is functional. Summed up: as §1
Test [6] deals with 5-hydroxytryptamine receptor 2A (Rattus norvegicus, UniProt P14842). The test is described as follows: Binding affinity was measured against 5-hydroxytryptamine 2A receptor by displacement of [3H]- ketanserin by lysergic acid amides. Summed up:
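Rat frontal cortex membranes from pooled male Sprague-Dawley rats, preincubated at 37 °C, in 50 mM Tris HCl (pH 7.4) with 0.5 mM Na2EDTA, 0.1% ascorbate, 10 μM pargyline and 5.7 mM CaCl2. Triplicates. Three to four experiments combined.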

Test [7] relates to Rattus norvegicus. The test is described as follows: Percentage of animals selecting drug lever in trained rats at a dose 372 (nmol/kg). The format is functional. Summed up: as §1
Test [8] deals with Rattus norvegicus. The test is described as follows: Compound was tested for its effect on animals. Value reported as number of rats disrupted in trained rats at a dose of 372 (nmol/kg). The format is functional. In short, it runs like this: as §1
Test [9] relates to Rattus norvegicus. The test is described as follows: Percentage of animals selecting drug lever in trained rats at a dose 465 (nmol/kg). The test is classed as functional. In short, it runs like this:
as §2

Test [10] concerns Rattus norvegicus. The test is described as follows: Compound was tested for its effect on animals. Value reported as number of rats disrupted in trained rats at a dose of 47 (nmol/kg). The test is classed as functional. Summed up: as §1
Test [11] deals with Rattus norvegicus. The test is described as follows: Potency in trained rats was determined with relative to reference compound […] at a dose of 186 (nmol/kg). The format is functional.
Test [12] deals with Rattus norvegicus. The test is described as follows: Compound was tested for its effect on animals. Value reported as number of rats disrupted in trained rats at a dose of 186 (nmol/kg). The test is classed as functional. In short, it runs like this: as §1
Test [13] deals with Rattus norvegicus. The test is described as follows: Effective dose in trained rats was determined at a dose of 47 (nmol/kg). The format is functional.
Test [14] concerns the target T1, 5-hydroxytryptamine receptor 1A (Rattus norvegicus, UniProt P19327).
T1 sequence (P19327 whole entry): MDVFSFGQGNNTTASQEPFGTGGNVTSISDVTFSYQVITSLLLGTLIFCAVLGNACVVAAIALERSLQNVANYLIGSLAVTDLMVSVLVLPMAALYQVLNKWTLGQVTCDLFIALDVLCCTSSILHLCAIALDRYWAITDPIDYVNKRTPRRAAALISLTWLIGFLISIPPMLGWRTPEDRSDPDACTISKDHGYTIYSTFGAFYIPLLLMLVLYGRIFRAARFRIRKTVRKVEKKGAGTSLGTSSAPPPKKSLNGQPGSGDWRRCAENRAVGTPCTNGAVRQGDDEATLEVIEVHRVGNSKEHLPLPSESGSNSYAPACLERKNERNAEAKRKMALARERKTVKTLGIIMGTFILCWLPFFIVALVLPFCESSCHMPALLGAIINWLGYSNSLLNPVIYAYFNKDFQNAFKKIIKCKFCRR
The test is described as follows: Binding affinity was measured against 5-hydroxytryptamine 1A receptor by displacement of [3H]8-OH-DPAT by lysergic acid amides. In short, it runs like this: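 Rat hippocampal membranes from pooled male Sprague-Dawley rats, preincubated at 37 °C, in 50 mM Tris HCl (pH 7.4) with 0.5 mM Na2EDTA, 0.1% ascorbate and 10 μM pargyline. Competition against 0.75 nM [3H]-8-OH-DPAT for 10 min at 37 °C, then GF/C filtration and scintillation counting. Triplicates. Three to four experiments combined, analysed with EBDA/LIGAND.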
For orientation: Displacement assays read how much labelled ligand stays bound in the presence of the test substance.

Sequence of 5-hydroxytryptamine receptor 2A (P14842 whole entry): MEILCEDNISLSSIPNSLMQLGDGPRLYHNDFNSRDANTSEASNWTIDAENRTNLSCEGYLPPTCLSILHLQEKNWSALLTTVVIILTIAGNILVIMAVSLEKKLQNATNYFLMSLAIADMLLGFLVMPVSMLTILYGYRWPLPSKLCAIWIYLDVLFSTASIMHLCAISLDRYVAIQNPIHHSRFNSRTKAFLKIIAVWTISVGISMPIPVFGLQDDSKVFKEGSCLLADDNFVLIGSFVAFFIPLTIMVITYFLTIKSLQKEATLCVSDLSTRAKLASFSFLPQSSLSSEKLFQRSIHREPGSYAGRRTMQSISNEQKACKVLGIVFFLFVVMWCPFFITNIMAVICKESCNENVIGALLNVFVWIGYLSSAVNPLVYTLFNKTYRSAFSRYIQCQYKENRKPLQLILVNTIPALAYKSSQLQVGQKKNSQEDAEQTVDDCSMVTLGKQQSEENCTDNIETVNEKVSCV

`CC[C@@H](C)NC(=O)[C@@H]1C=C2c3cccc4[nH]cc(c34)C[C@H]2N(C)C1`: the D is 10% in test [1]; 0% in test [2]; 10% in test [5]; 0% in test [8]; 10% in test [10]; 27% in [12]. For the same compound, the SDL in test [3] is reported as 50%; in [4], 67%; in test [7], 75%; in test [9] it was 100%. Besides, the Ki (commonly a measure of affinity in units of concentration, obtained from inhibition or displacement) in test [6] turned out to be 34 nM; in test [14] it was 4.6 nM. In test [11], this compound had a Potency of 0.39. For the same compound, the ED50 (usually the dose at which the effect has come halfway, by size or by number of responders) in test [13] worked out at 0.124 µmol/kg.

The values above are taken from ChEMBL document CHEMBL1128272, “Stereoselective LSD-like activity in a series of d-lysergic acid amides of (R)- and (S)-2-aminoalkanes” (J Med Chem, 1995).
